Assay results from ChEMBL document CHEMBL2417481, “Regioselective synthesis of 6-substituted-2-amino-5-bromo-4(3H)-pyrimidinones and evaluation of their antiviral activity” (Eur J Med Chem, 2013).

System: Vaccinia virus
Test: Antiviral activity against Vaccinia virus Lederle infected in human HEL cells assessed as reduction in virus-induced cytopathogenicity
Type: functional, organism-based
Conditions: Orthopoxvirus vaccinia
Method in brief: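 Confluent cell monolayers (Vero, HeLa, HEL or MDCK, as named in each line) were infected with 100 CCID50 of virus while exposed to a range of compound concentrations. Cytopathicity was scored once it was complete in untreated infected controls.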

Row | Compound | EC50 [µM]
1 | Nc1nc(CC(O)c2ccc(Cl)cc2)c(Br)c(=O)[nH]1 (stereo not given) | > 100
2 | CCCCc1nc(N)[nH]c(=O)c1Br | > 100
3 | Cc1cc(C)c(/C=C/c2nc(N)[nH]c(=O)c2Br)c(C)c1 | > 20
4 | COc1ccc(/C=C/c2nc(N)[nH]c(=O)c2Br)cc1OC | > 100
5 | Nc1nc(CC(O)c2ccccc2C(F)(F)F)c(Br)c(=O)[nH]1 (stereo not given) | > 100
6 | CC(C)(O)Cc1nc(N)[nH]c(=O)c1Br | > 100
7 | Nc1nc2c(ncn2COCCO)c(=O)[nH]1 [ACYCLOVIR] | > 250
8 | CCCCCc1nc(N)[nH]c(=O)c1Br | > 100
9 | CCCc1nc(N)[nH]c(=O)c1Br | > 100
10 | Nc1nc(CCc2ccccc2)c(Br)c(=O)[nH]1 | > 100
